# Bioassay records deposited in PubChem by several laboratories.
# NPY Y2 blocker: NPY-Y2 receptor antagonists, primary screen, cell-based; AID 793, 2007; 140,000 tested, 0.99% active; inhibition, % at 2.7 µM; NPY-Y2 expressing cells, antagonist mode; Neuropeptide Y receptor type 2 (Homo sapiens), P49146; in the data active = inhibition above about 17%;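 also: 0% = vehicle with agonist challenge and 100% = reference antagonist with challenge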
# Target sequence (P49146 whole entry, looked up): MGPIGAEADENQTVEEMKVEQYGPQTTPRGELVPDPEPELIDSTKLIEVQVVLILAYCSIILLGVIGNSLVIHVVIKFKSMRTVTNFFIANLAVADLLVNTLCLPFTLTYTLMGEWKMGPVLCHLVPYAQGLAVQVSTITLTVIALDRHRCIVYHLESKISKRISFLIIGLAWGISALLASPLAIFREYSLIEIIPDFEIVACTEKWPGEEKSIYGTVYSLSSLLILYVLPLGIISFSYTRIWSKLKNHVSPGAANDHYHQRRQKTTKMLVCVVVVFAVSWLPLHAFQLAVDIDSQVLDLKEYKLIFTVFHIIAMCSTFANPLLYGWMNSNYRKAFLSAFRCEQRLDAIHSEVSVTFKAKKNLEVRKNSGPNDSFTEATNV
# TbHK1 inh: Trypanosoma brucei hexokinase 1 inhibitors, primary screen, biochemical, G6PDH-coupled NADH absorbance, MLSCN library | hexokinase 1 [Trypanosoma brucei] | recombinant TbHK1, G6PDH-coupled NADH A340 | inhibition, % at 10 µM | 220,000 tested, 0.11% active;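 active = inhibition of 50% or more in the single-dose primary screen; inactive = inhibition below 50%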
# m-calpain inh: inhibitors of pig calpain II, primary screen, biochemical, fluorogenic peptide substrate, 1536-well; purified calpain II, 30 min; 220,000 tested, 0.37% active; inhibition, % at 16 µM;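 active = inhibition above about 50%, limit read from the data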
# NPY2 pot ag: NPY-Y2 potentiators or agonists, primary screen, cell-based. cells expressing NPY-Y2, potentiator/agonist read-out. 220,000 tested, 0.45% active. Neuropeptide Y receptor type 2 (Homo sapiens), P49146. activation, % at 3.6 µM; in the data active = activation above about 27%;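 also: cells stimulated with NPY near EC25 plus isoproterenol at EC100; 0% = vehicle plus submaximal agonist and 100% = vehicle plus saturating agonist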
# NPY-Y1 PAM-ag: NPY-Y1 receptor potentiators or agonists, primary screen, cell-based; 220,000 tested, 0.37% active; NPY-Y1 expressing cells, potentiator/agonist activation; activation, % at 3.6 µM; in the data active = activation above about 33%, passing the limit was not always enough;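 also: cells stimulated with NPY at EC10 then isoproterenol at EC100; 0% = low agonist plus stimulus and 100% = saturating agonist plus stimulus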
# NPY Y1 blocker: NPY-Y1 receptor antagonists, primary screen, cell-based | inhibition, % at 3.6 µM | HEK293-CNG Y1 cells, membrane potential fluorescence; NPY at EC95, then isoproterenol | 200,000 tested, 1% active;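 active = inhibition above the campaign mean inhibition of all tested compounds plus 3 SD, cut at about 20% in these data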;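 also: 0% = DMSO wells given NPY plus isoproterenol and 100% = isoproterenol alone without NPY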
#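 Material: HEK293 Y1/CNG channel cell line; also added: NPY (25 nM), isoproterenol (1 µM), Ro 20-1724 (25 µM); doses: one concentration, 3.6 µM, in 0.4% DMSO; schedule: compound incubation 1 h at room temperature, readout 45 min post-stimulation; technique: membrane potential fluorescence; measure: fluorescence ratio normalized to % inhibition between controls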
# NPY-Y1 ant conf: NPY-Y1 receptor antagonists, retest of hits, confirmation, HEK293-CNG cells, membrane potential fluorescence, triplicate; shares compounds with NPY Y1 blocker; cAMP; NPY challenge against isoproterenol-raised cAMP; inhibition, % at 3.6 µM; 1,200 tested, 21% active; AID 1254, 2008; in the data active = inhibition above about 20%;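 also: 0% = vehicle with agonist plus stimulus and 100% = stimulus alone without agonist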
# NPY2 antag ctr: NPY-Y2 receptor antagonists, selectivity check, confirmation, counter-screen for NPY-Y1 antagonist project, HEK293-CNG cells, membrane potential fluorescence, triplicate; antagonism; cells given NPY, then isoproterenol; shares compounds with NPY Y1 blocker; 1,200 tested, 28% active; AID 1255, 2008; inhibition, % at 3.6 µM; in the data active = inhibition above about 17%;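 also: 0% = DMSO with agonist challenge and 100% = reference antagonist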
# NPY-Y1 confirm: NPY-Y1 potentiators or agonists, confirmation, cell-based; shares compounds with NPY-Y1 PAM-ag; cell-based NPY-Y1 potentiator/agonist assay; activation, % at 3.6 µM; 280 tested, 20% active; AID 1546, 2009;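 also: cells challenged with NPY at its EC10 plus isoproterenol stimulus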
# NPY-Y2 counter: NPY-Y2 potentiators or agonists, counter-screen for NPY-Y1 potentiator project, cell-based, fluorescence; HEK293-CNG cells, membrane-potential fluorescence (FLIPR), 1536-well; activation, % at 3.6 µM; AID 1649, 2009; shares compounds with NPY-Y1 PAM-ag; 280 tested, 20% active; in the data active = activation above about 33%
# NPY-Y1 agonist: NPY-Y1 direct agonists without NPY, confirmation, counter-screen for NPY-Y1 potentiator project, cell-based, fluorescence. HEK293 Y1-CNGC, membrane potential fluorescence, agonist mode. 280 tested, 50% active. activation, % at 3.6 µM. shares compounds with NPY-Y1 PAM-ag;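 active = percent activation above the mean of DMSO-only control wells plus 3 SD of those wells, cut at about 18% in these data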;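 also: cells challenged with isoproterenol plus Ro 20-1724 with no NPY in test wells; Y1 agonism lowers isoproterenol-driven cAMP and reduces probe fluorescence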
# NPY-Y2 ag: NPY-Y2 direct agonists without NPY, counter-screen for NPY-Y1 potentiator project, cell-based, fluorescence | shares compounds with NPY-Y1 PAM-ag | HEK293 Y2-CNGC, membrane potential fluorescence, agonist mode | activation, % at 3.6 µM | 280 tested, 67% active | AID 1698, 2009;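 active = activation above the solvent-only control wells' mean plus 3 SD, cut at about 11% in these data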;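 also: 0% = DMSO with isoproterenol and 100% = 40 nM NPY maximal response; agonism lowers cAMP so well fluorescence drops in active wells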
# CNGC inh 2: CNGC cAMP sensor activity inhibitors, counter-screen for NPY-Y1 potentiator/agonist project, cell-based, HEK293-CNG parental, membrane potential fluorescence, Y1 set. isoproterenol cAMP. inhibition, % at 3.6 µM. shares compounds with NPY-Y1 PAM-ag. 280 tested, 42% active. AID 1704, 2009;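 active = inhibition above the mean of stimulated solvent-only control wells plus 3 SD, cut at about 22% in these data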;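 also: 0% = isoproterenol-stimulated DMSO wells and 100% = unstimulated DMSO wells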
# NPY-Y2 confirm: NPY-Y2 potentiators or agonists, confirmation, cell-based | shares compounds with NPY2 pot ag | cell-based NPY-Y2 potentiator/agonist assay | activation, % at 3.6 µM | 450 tested, 20% active; in the data active = activation above about 33%
# NPY-Y1 potentiator: NPY-Y1 potentiators or agonists, counter-screen for NPY-Y2 potentiator project, cell-based, fluorescence; 450 tested, 20% active; Y1 HEK293-CNG cells, membrane potential fluorescence; activation, % at 3.6 µM; shares compounds with NPY2 pot ag;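 also: cells stimulated with submaximal NPY then isoproterenol with phosphodiesterase inhibitor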
# NPY-Y1 ag 2: NPY-Y1 direct agonists, selectivity assay for NPY-Y2 potentiator project, cell-based, fluorescence; shares compounds with NPY2 pot ag; HEK293 Y1-CNGC, membrane potential fluorescence, agonism; activation, % at 3.6 µM; 450 tested, 37% active; AID 1702, 2009;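 active = activation above the mean of DMSO-only control wells plus 3 SD, cut at about 18% in these data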;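 also: cells stimulated with 1 µM isoproterenol plus the PDE inhibitor Ro 20-1724; 0% = isoproterenol with DMSO and no NPY and 100% = 40 nM NPY; Y1 agonists lower the membrane potential dye signal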
# CNGC inhibitor: CNGC cAMP sensor activity inhibitors, counter-screen for NPY-Y2 potentiator project, cell-based, HEK293-CNG parental, membrane potential fluorescence | shares compounds with NPY2 pot ag | isoproterenol cAMP | inhibition, % at 3.6 µM | 450 tested, 32% active | AID 1703, 2009;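 active = inhibition above the control-well mean plus 3 SD of those wells, cut at about 22% in these data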;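 also: 0% = DMSO with isoproterenol and 100% = DMSO without isoproterenol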
# Y2 agonist ctr: NPY-Y2 direct agonists, counter-screen for NPY-Y2 potentiator project, cell-based, fluorescence. AID 1710, 2009. activation, % at 3.6 µM. HEK293 Y2/CNGC cells, membrane potential fluorescence, agonist mode. shares compounds with NPY2 pot ag. 450 tested, 56% active;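 active = activation above the mean of solvent-only control wells plus 3 SD, cut at about 10% in these data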;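 also: cells stimulated by isoproterenol with no NPY added so direct agonism is tested; 0% = DMSO with isoproterenol alone and 100% = NPY at EC100 plus isoproterenol; agonism lowers probe fluorescence through less cAMP and CNG channel opening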
# An asterisk follows results filed as active; / = no result given. In the library only some 2.3% were active in any assay of this set; here they are far more common. Rule as the data show it, unless noted: active = activation above about 45%; inactive = the rest.
SMILES,NPY Y2 blocker,TbHK1 inh,m-calpain inh,NPY2 pot ag,NPY-Y1 PAM-ag,NPY Y1 blocker,NPY-Y1 ant conf,NPY2 antag ctr,NPY-Y1 confirm,NPY-Y2 counter,NPY-Y1 agonist,NPY-Y2 ag,CNGC inh 2,NPY-Y2 confirm,NPY-Y1 potentiator,NPY-Y1 ag 2,CNGC inhibitor,Y2 agonist ctr
CC1CCC(C(C)C)C(OCC(O)CNC(C)c2ccccc2)C1 (configuration not stated),/,9.6,15.0,17.0,43.0*,6.5,/,/,31.8,38.5*,45.5*,42.4*,13.6,/,/,/,/,/
COc1ccc(-n2cc(-c3ccccc3)c3c(NCCCN4CCOCC4)ncnc32)cc1,/,-7.9,-113.0,-26.6,-17.5,26.1*,12.6,7.2,/,/,/,/,/,/,/,/,/,/
O=c1cnn([C@@H]2O[C@H](CO)[C@@H](O)[C@H]2O)c(=O)[nH]1,-1.2,1.3,10.2,-1.5,1.7,70.2*,-0.6,0.9,/,/,/,/,/,/,/,/,/,/
CC1CCN(CC(O)COC2CC(C)CCC2C(C)C)CC1 (configuration not stated),/,3.8,8.6,-4.4,41.3*,10.1,/,/,3.9,5.4,-7.2,15.7*,-9.4,/,/,/,/,/
O=c1c2c(-c3ccccc3)csc2ncn1/N=C/c1cccc([N+](=O)[O-])c1O,/,-7.2,-6.7,-0.1,-9.4,4.2,/,/,/,/,/,/,/,/,/,/,/,/
